NF-kB neuron act = raises NF-kB expression in human neuronal cells; 1.6% of 190,000 active; AID 1239; fold change at 12.5 µM; NF-kB reporter expression; hits give high values; in the data active = fold change above about 3.3
APP 5'UTR act = activates APP 5'UTR luciferase reporter; SH-SY5Y APP 5'UTR luciferase reporter, luminescence; zero percent = DMSO vehicle wells; activation, % at 2 µM; 1% of 190,000 active; AID 1276;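 active = activation above a set limit, based on mean plus 3 SD of controls, cut at about 140% in these data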
STAT3 act = STAT3 signaling activation; 0.91% of 190,000 active; U3A cells, IL-6 STAT3-luciferase reporter, luminescence; 100% = signal with IL-6 EC80 alone; AID 871; activation (% of control), % at 5.6 µM;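 active = activation above the screen-wide mean of compound activation plus 3 SD, cut at about 130% in these data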;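 note: 0% = background luminescence of wells with medium and substrate only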
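Material: human STAT1-deficient U3A cells with stable STAT3-luciferase reporter / Probe or stimulus: IL-6 stimulus at 33 ng/mL final / Schedule: 1 h compound pre-exposure, 6 h IL-6 stimulation, 37 °C / Technique: luminescence / Read-out basis: percent of IL-6-only median luminescence / Control set: IL-6-only high control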
STAT1 activator = STAT1 signaling activation; NIH 3T3 STAT1-luciferase reporter, IFN-gamma, luminescence; 100% = IFN-gamma alone, no compound; activation (% of control), % at 5.5 µM; 2.6% of 200,000 active;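 active = activation above the screen-wide mean activation plus 3 SD, cut at about 130% in these data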;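 note: raw ratio to IFN-gamma control signal so 100% means no change and 0% no light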
STAT1 blocker = reduces IFN-gamma driven STAT1 reporter signal. 0.35% of 200,000 active. NIH 3T3 STAT1-luciferase reporter, luminescence. AID 920. inhibition, % at 5.5 µM;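 active = inhibition above a set limit, the mean inhibition across all tested compounds plus 3 SD, cut at about 34% in these data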;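 note: 0% = IFN-gamma with DMSO and 100% = IFN-gamma with 300 µM nifuroxazide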
STAT3 inh = reduces IL-6 driven STAT3 reporter signal; U3A cells, IL-6 STAT3-luciferase reporter, luminescence; host cell line lacks STAT1; inhibition, % at 5.5 µM; 0.89% of 190,000 active;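 active = inhibition above the mean inhibition across all screened compounds plus 3 SD, cut at about 44% in these data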;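 note: 0% = DMSO only wells and 100% = 100 µM nifuroxazide control wells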
The depositor's hits bear a star; . = no result shown. In the library only some 4.9% were active in any assay of this set; here they are far more common.

SMILES | NF-kB neuron act | APP 5'UTR act | STAT3 act | STAT1 activator | STAT1 blocker | STAT3 inh
CCN(CC)C(=O)Oc1ccc2c(=O)c(-c3ccc(OC)cc3)coc2c1 | 1.8 | 74 | 88 | 144* | -47 | 16
O=C(NC12CC3CC(CC(C3)C1)C2)c1ccc(-c2ccccc2Cl)o1 | 1.2 | 182* | 118 | 171* | -79 | -9
CCCCc1nnc(NC(=O)C=C(C)C)s1 | 1.4 | 14 | 95 | 100 | 0 | 12
O=C(NNC1=NCCCCC1)Nc1cccc(Cl)c1 | 1.1 | 58 | 104 | 136* | -40 | 2
COc1cc(OC)c(S(=O)(=O)NC(C)C)cc1S(=O)(=O)NC(C)C | 0.82 | 4 | 97 | 102 | -3 | 14
CCc1nnc(NC(=O)CSc2nc3cc4c(cc3cc2CC)OCCO4)s1 | 3.5* | -4 | 97 | 105 | -5 | 7
O=c1c2ccccc2cnn1Cc1n[nH]c(=S)n1-c1ccccc1 | 1.3 | 13 | 102 | 97 | 3 | -2
COc1ccc(-n2cnc3cc(NCc4cccs4)ccc32)cc1 | 1.4 | 30 | 106 | 131* | -34 | -3
COc1ccc(C)cc1NC(=O)C(NC(=O)c1cc(OC)c(OC)c(OC)c1)C(C)C (configuration not stated) | 1.1 | 7 | 108 | 90 | 12 | -4
COc1ccc(N2CCN(c3ncnc4c3[nH]c3ccccc34)CC2)cc1 | 0.89 | . | 35 | 64 | 41* | 77*
O=C(Nc1ccc(C(F)(F)F)cc1)c1ccc2nc[nH]c2c1 | 1.8 | 7 | 108 | 112 | -13 | 0
O=C(N/N=C/c1cccnc1)c1ccc2c(c1)OCCO2 | 1.2 | 39 | 99 | 107 | -8 | -1
NS(=O)(=O)c1ccc(N/C=C/C(=O)c2ccc(Br)cc2)cc1 | 1.4 | 49 | 104 | 143* | -48 | -3
Cc1cc(C)c2nc(/N=C(\N)NC(=O)Nc3ccccc3)nc(C)c2c1 | 0.34 | 6 | 96 | 95 | 6 | 2
Cc1ccc(-n2ncc(N(C)C)c(Cl)c2=O)cc1 | 2.6 | 119 | 86 | 132* | -36 | 21
c1ccc(-c2nnc(SCCC3OCCCO3)o2)cc1 | 3.4* | 65 | 100 | 116 | -18 | 1
COc1ccccc1NCC(=O)n1nc(C)cc1C | 1.2 | 7 | 93 | 100 | -2 | 11
CCn1c(CCC(=O)Nc2nc3c(s2)CCCC3)nc2cc(S(=O)(=O)N(C)C)ccc21 | 0.57 | 16 | 89 | 108 | -8 | 16
CC(C)c1ccc(NC(=O)COc2ccc(F)cc2C(=O)c2cnn(-c3ccccc3)c2)cc1 | 1.4 | 96 | 147* | 140* | -42 | -60
CCCCC(=O)N/N=C/c1ccc(Sc2cccc3cccnc23)o1 | 4.4* | 1 | 114 | 92 | 8 | -20
O=C(O)CCC(=O)Nc1ccccc1C(=O)NCc1ccccc1 | 1.1 | 20 | 101 | 102 | -2 | -4
CC(=O)c1cc2c(C)c(C(=O)c3ccccc3)oc2cc1O | 4* | 156* | 71 | 120 | -23 | 34
CCCc1cc(C(=O)Nc2ccc(C)cc2)no1 | 2.1 | 21 | 91 | 135* | -39 | 16
CN(C)c1ccc(NC(=O)c2cccc(C(=O)Nc3ccc(N(C)C)cc3)n2)cc1 | 0.42 | 46 | 97 | 119 | -21 | 7
CCOC(=O)c1cc2ccc3ccccc3c2s1 | 3.1 | 74 | 203* | 151* | -54 | -118
SMILES | NF-kB neuron act | APP 5'UTR act | STAT3 act | STAT1 activator | STAT1 blocker | STAT3 inh
Clc1ccc2nc(CSc3nnc4ccccn34)cn2c1 | 3.1 | 107 | 105 | 141* | -45 | -2
CCOC(=O)c1c(N)sc(C(N)=O)c1C | 1.5 | 12 | 78 | 98 | 4 | 32
CCOc1ccc2nc(NC(=O)c3cnc(C)cn3)sc2c1 | 1.2 | 12 | 78 | 112 | -13 | 27
Cn1ncc(Cl)c1C(=O)Nc1nc2ccc(Cl)cc2s1 | 2.4 | 99 | 121 | 150* | -56 | -19
Brc1ccc(-c2ncc(-c3ccccc3)cn2)cc1 | 5.7* | 31 | 97 | 139* | -43 | 11
Cc1ccc(Cl)c(OC(=O)Cn2cnc3c2c(=O)n(C)c(=O)n3C)c1 | 1.3 | 4 | 106 | 102 | -1 | -7
Cc1ccccc1C(=O)Oc1cccc(Nc2ncnc3ccccc23)c1 | . | 23 | 43 | 78 | 24 | 67*
CCn1cc(CN2N=C(C)CC2c2ccccc2)c(C)n1 (configuration not stated) | 1.1 | -10 | 102 | 106 | -9 | 6
Cn1c2ccc(F)cc2c2ncn(CCN3CCOCC3)c(=O)c21 | 1.1 | 17 | 97 | 104 | -4 | 6
Cc1cc(C=C2C(=O)c3ccccc3C2=O)c(C)n1-c1cccc(C(=O)O)c1 | 0.71 | 40 | 99 | 107 | -7 | 10
COCCNC(=O)/C=C/c1c(Cl)cccc1Cl | 1.3 | 1 | 90 | 99 | 1 | 11
CC(C)(C)c1ccc(/C=C/C(=O)NC2=NCCS2)cc1 | 1.9 | 184* | 79 | 98 | 3 | 28
O=C(Cn1cc([N+](=O)[O-])cn1)Nc1cccnc1 | 1 | 23 | 92 | 106 | -8 | 18
CNC(=O)c1c(C)noc1C | 1.2 | 5 | 101 | 101 | -2 | 2
COc1ccc(NC(=O)C=C(C)C)cc1Cl | 4.7* | 153* | 93 | 125 | -27 | 11
CC1CCC(C(C)C)C(OC(=O)CSc2nccc(=O)[nH]2)C1 (configuration not stated) | 1.4 | 15 | 103 | 100 | 0 | 1
O=C(Nc1cccc2cccnc12)C1CCCC1 | 1.1 | 21 | 98 | 97 | 4 | 5
CCOC(=O)c1c(C)[nH]c(C2=NNC(=Nc3ccccc3)SC2)c1C | 1.4 | 10 | 104 | 103 | -3 | 0
Nc1ccc(-c2nc3ccc(C(=O)O)cc3s2)cc1 | 9.2* | -67 | 10 | 20 | 89* | 104*
Cc1nc2ccccc2nc1OCc1ccccc1 | 1.3 | 16 | 90 | 100 | 0 | 8
CCCC(=O)N1CCc2cc(-c3nc(N)sc3C)ccc21 | 2 | 42 | 86 | 137* | -40 | 20
CCOc1cc(-n2cnnn2)c(OCC)cc1NC(=O)c1cc2ccc(N(CC)CC)cc2oc1=O | . | 22 | 105 | 104 | -4 | -6
Cn1c(NC(=O)CCc2ccccc2)cc(=O)n(C)c1=O | 2.2 | 50 | 121 | 138* | -42 | -21
COc1ccc(Cn2c(-c3ccc(C)cc3)c[n+]3ccccc23)cc1 | 0.86 | -1 | 63 | 81 | 20 | 42
OCCC1CN(Cc2cc3c(cc2Cl)OCO3)CCN1Cc1ccccc1 (configuration not stated) | 1.1 | 17 | 108 | 106 | -8 | -3
Cc1ccc(OC(=O)COc2ccccc2)c(-n2nc3ccccc3n2)c1 | 4.8* | 60 | 107 | 114 | -15 | -5
CCc1cccc(NC(=O)Nc2cccs2)c1 | 1.7 | 43 | 103 | 133* | -36 | 1

Screening data from PubChem.
